Among the data in ChEMBL document CHEMBL5705897, “Characterization of WZ4003 and HTH-01-015 as selective inhibitors of the LKB1-tumour-suppressor-activated NUAK kinases” (Biochem J, 2014) are Activity values, retold here.

Experiment [1] deals with Serine/threonine-protein kinase D1 (Homo sapiens) (UniProt Q15139). Description: Inhibition of recombinant human N-terminal His6-tagged PKD1 (2 to 912 residues) expressed in baculovirus infected Sf21 cells assessed as remaining activity at 1 uM using KKLNRTLSVA as substrate incubated for 30 mins in presence of [gamma-33P]ATP by filter binding method relative to control. An outline of the steps:
(§1)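 Screened at the International Centre for Protein Kinase Profiling against a 140-kinase panel, with inhibitor at 0.1 or 1 μM; activity expressed as percentage of DMSO control reactions, mean of triplicate reactions.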

The target in experiment [2] is Serine/threonine-protein kinase PLK1 (Homo sapiens) (UniProt P53350). In words: Inhibition of recombinant human N-terminal His6-tagged PLK1 (1 to 603 residues) expressed in baculovirus infected Sf21 cells assessed as remaining activity at 1 uM using ISDELMDATFADQEAKKK as substrate incubated for 30 mins in presence of [gamma-33P]ATP by filter binding method relative to control. An outline of the steps:
as §1

In experiment [3] the target is Serine/threonine-protein kinase Chk1 (Homo sapiens) (UniProt O14757). Description: Inhibition of recombinant human N-terminal GST-tagged CHK1 (1 to 476 residues) expressed in baculovirus infected Sf21 cells assessed as remaining activity at 1 uM using CHKtide as substrate incubated for 30 mins in presence of [gamma-33P]ATP by filter binding method relative to control. An outline of the steps: as §1

For experiment [4], the target named is T1, Aurora kinase A (Homo sapiens) (UniProt O14965).
T1 sequence (whole entry): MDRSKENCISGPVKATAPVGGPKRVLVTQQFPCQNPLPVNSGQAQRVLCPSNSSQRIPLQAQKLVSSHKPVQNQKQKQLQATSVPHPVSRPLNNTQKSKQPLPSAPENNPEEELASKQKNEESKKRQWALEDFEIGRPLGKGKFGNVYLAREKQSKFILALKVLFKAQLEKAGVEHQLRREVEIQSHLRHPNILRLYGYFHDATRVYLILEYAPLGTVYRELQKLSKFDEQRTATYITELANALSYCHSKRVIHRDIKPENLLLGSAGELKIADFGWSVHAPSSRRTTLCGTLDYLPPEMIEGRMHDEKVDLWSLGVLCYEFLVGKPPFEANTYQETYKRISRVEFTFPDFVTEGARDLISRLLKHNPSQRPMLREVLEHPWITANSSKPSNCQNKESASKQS
In words: Inhibition of recombinant human N-terminal […] Aurora A (2 to 403 residues) expressed in Escherichia coli assessed as remaining activity at 1 uM using LRRLSLGLRRLSLGLRRLSLGLRRLSLG as substrate incubated for 30 mins in presence of [gamma-33P]ATP by filter binding method relative to control. An outline of the steps: as §1

Experiment [5] addresses Testis-specific serine/threonine-protein kinase 1 (Homo sapiens) (UniProt Q9BXA7). Description: Inhibition of recombinant human N-terminal GST-tagged TSSK1 (1 to 367 residues) expressed in Escherichia coli assessed as remaining activity at 1 uM using KKKVSRSGLYRSPSMPENLNRPR as substrate incubated for 30 mins in presence of [gamma-33P]ATP by filter binding method relative to control. An outline of the steps: as §1

Sequence of Serine/threonine-protein kinase Chk1 (Homo sapiens) (O14757 whole entry, the tested form may be a part): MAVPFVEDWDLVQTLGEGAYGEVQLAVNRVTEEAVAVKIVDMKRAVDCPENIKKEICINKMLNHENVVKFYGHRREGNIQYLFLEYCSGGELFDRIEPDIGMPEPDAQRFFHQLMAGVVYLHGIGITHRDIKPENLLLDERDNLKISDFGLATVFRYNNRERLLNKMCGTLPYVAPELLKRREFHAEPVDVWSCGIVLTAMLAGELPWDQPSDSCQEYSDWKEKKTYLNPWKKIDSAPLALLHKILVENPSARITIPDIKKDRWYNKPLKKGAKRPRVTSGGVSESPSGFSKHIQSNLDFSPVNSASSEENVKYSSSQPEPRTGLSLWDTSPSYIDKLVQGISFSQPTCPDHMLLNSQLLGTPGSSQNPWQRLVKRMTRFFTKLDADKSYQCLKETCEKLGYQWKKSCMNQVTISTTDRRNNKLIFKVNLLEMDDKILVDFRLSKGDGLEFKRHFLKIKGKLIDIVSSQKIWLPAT
Sequence of Serine/threonine-protein kinase D1 (Homo sapiens) (Q15139 whole entry, the tested form may be a part): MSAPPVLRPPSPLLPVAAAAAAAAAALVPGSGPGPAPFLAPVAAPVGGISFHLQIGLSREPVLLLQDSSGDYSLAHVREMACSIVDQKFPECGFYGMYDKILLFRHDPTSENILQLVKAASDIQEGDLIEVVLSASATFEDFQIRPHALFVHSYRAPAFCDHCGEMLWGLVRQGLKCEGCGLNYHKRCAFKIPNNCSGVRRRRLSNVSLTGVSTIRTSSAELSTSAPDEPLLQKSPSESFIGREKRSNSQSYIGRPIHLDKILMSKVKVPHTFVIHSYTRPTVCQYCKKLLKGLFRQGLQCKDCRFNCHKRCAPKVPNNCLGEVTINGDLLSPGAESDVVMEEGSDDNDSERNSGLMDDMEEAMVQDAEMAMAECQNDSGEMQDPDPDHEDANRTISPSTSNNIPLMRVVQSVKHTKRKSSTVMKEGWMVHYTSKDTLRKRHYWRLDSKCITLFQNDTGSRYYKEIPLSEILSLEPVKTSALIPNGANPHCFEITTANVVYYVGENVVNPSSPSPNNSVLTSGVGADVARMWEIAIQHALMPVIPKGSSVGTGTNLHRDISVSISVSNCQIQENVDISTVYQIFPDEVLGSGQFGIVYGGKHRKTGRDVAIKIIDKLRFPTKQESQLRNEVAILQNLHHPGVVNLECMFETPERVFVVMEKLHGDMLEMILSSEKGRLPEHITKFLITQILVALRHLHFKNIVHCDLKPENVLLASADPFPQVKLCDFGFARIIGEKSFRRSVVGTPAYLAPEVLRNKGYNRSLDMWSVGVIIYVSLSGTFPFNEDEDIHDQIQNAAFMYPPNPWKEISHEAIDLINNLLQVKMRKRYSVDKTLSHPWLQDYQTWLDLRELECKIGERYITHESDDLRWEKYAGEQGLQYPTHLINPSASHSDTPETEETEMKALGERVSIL
Sequence of Serine/threonine-protein kinase PLK1 (Homo sapiens) (P53350 whole entry, the tested form may be a part): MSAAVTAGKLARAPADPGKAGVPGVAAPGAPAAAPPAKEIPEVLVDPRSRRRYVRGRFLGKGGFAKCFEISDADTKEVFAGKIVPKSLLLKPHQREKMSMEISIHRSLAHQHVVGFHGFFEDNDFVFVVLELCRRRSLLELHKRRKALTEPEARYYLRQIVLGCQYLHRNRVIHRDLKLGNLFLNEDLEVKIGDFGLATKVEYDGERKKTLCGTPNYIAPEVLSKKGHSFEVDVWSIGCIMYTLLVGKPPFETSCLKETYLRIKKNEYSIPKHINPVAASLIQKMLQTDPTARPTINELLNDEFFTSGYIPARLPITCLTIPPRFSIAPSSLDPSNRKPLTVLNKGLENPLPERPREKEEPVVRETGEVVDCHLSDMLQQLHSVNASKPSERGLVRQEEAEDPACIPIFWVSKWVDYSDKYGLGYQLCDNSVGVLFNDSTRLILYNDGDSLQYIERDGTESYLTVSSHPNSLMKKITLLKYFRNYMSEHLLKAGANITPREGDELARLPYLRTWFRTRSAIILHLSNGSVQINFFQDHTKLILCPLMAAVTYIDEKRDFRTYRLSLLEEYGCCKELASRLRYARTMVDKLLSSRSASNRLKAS
Sequence of Testis-specific serine/threonine-protein kinase 1 (Homo sapiens) (Q9BXA7 whole entry, the tested form may be a part): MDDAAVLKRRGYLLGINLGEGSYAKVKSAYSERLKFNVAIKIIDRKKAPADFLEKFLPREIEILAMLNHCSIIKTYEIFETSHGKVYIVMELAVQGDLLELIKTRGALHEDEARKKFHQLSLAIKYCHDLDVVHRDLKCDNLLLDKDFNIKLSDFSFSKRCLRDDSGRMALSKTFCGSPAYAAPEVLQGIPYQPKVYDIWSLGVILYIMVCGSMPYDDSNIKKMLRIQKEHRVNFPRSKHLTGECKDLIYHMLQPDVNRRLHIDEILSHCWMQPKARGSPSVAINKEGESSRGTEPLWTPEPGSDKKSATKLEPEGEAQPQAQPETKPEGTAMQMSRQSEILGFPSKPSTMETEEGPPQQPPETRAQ

`CCC(=O)Nc1cccc(Oc2nc(Nc3ccc(N4CCN(C)CC4)cc3OC)ncc2Cl)c1`: the Activity was 57% in experiment [1]; 84% in experiment [2]; 58% in experiment [3]; 75% in experiment [4]; 58% in experiment [5].
